Each block holds one molecule with its values, some of them ahead of it.
Assays:
[1] = molecular target: T1, Sodium channel protein type 9 subunit alpha (Homo sapiens, UniProt Q15858); experiment: Inhibition of human Nav 1.7 channel by voltage-ion-probe-reader
How it was run: (§1)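 Functional membrane-potential FRET assay on voltage-gated hNav1.7, read on a voltage-ion-probe reader (VIPR). Results given as IC50 or as percent inhibition at 10 μM.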
Target sequence in this assay (Q15858 whole entry): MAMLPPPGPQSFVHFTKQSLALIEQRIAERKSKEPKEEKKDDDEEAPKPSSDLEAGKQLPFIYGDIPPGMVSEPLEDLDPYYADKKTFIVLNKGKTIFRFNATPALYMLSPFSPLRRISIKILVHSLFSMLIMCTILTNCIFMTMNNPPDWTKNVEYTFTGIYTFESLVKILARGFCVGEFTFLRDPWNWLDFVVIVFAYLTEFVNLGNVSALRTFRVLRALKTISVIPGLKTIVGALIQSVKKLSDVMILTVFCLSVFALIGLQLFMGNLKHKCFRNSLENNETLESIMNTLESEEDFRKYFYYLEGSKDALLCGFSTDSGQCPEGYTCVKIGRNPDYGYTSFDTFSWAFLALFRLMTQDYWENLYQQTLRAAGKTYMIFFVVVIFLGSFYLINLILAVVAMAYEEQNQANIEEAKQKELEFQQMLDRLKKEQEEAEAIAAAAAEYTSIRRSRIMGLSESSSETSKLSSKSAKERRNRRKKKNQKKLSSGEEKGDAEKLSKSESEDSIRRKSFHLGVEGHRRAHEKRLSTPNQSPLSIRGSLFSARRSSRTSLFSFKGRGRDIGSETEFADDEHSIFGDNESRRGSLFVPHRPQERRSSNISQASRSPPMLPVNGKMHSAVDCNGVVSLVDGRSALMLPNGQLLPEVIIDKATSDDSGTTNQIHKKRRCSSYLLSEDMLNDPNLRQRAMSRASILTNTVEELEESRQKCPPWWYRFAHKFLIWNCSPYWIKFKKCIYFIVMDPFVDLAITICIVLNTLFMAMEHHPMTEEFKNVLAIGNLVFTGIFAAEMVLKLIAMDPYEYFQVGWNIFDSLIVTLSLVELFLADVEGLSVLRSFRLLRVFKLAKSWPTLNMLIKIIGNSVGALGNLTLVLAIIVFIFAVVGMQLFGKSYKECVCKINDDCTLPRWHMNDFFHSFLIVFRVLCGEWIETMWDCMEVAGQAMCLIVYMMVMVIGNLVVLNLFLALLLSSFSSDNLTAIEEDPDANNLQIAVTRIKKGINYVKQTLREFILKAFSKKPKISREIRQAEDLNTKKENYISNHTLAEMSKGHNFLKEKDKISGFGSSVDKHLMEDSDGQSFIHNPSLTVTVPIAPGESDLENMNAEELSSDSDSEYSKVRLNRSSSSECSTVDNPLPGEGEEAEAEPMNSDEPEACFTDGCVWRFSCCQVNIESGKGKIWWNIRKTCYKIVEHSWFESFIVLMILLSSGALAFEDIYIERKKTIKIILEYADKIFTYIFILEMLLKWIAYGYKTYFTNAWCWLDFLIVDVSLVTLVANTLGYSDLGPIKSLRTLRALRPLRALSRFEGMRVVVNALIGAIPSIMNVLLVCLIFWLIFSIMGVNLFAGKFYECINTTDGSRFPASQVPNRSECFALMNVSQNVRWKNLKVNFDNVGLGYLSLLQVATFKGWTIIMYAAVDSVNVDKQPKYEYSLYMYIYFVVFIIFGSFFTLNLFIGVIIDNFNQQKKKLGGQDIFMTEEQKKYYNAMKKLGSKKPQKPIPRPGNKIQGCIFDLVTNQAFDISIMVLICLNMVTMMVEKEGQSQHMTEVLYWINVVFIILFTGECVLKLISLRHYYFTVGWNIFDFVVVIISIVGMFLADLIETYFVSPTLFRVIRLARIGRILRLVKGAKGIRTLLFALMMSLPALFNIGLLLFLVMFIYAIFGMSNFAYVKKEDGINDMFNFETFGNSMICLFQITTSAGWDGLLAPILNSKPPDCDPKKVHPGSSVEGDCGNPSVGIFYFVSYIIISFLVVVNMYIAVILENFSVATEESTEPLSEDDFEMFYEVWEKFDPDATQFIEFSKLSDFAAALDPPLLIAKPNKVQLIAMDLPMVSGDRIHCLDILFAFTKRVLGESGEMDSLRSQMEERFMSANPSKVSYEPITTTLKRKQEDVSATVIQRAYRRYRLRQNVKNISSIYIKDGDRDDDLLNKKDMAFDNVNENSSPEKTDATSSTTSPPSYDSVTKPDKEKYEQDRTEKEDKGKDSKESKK

Rattus norvegicus [2] = experiment: Antiallodynic activity in rat spinal nerve ligation model of neuropathic pain assessed as reversal of allodynia at 10 mg/kg, po after 4 hrs; type: functional
How it was run: (§2)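 Rat spinal nerve ligation (Chung) neuropathic pain model; compound given orally as a single dose (10 or 30 mg/kg). Allodynia reversal read at 2 h and 4 h after dosing, expressed as percent reversal.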

Rattus norvegicus [3] = experiment: Antiallodynic activity in rat spinal nerve ligation model of neuropathic pain assessed as reversal of allodynia at 10 mg/kg, po after 2 hrs; type: functional; how it was run: as §2
hERG (KCNH2) = hERG (KCNH2) (Homo sapiens, UniProt Q12809); experiment: Displacement of [35S][…] from human ERG channel at 10 uM
How it was run: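 hERG binding assay measuring displacement of 35S-labeled MK-0499, a known hERG blocker. Test compound at 10 μM; result expressed as percent inhibition of binding.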

[4] = Clearance in rat plasma at 1 mg/kg, ip; type: ADME, organism-based; design: dose 1 mg/kg, route intraperitoneal
[5] = molecular target: T1, Sodium channel protein type 9 subunit alpha; experiment: Inhibition of human Nav 1.7 channel by electrophysiology
Target sequence in this assay (Q15858 whole entry): as above

Rattus norvegicus [6] = experiment: Neurotoxicity in rat assessed as effect on motor coordination by measuring reduced latency at 30 mg/kg, po by rotarod test; type: toxicity, organism-based; design: dose 30 mg/kg, route oral; conditions: in vivo
How it was run: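 Rat rotarod test of motor coordination after oral dosing (30 or 100 mg/kg). Read-out is latency on the rotarod.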

[7] = Half life in dog; type: ADME, organism-based, Canis lupus familiaris; conditions: in vivo
[8] = Volume of distribution in dog; type: ADME, organism-based, Canis lupus familiaris; conditions: in vivo
[9] = Half life in rat; type: ADME, organism-based; conditions: in vivo
Rattus norvegicus [10] = experiment: Antiallodynic activity in rat spinal nerve ligation model of neuropathic pain assessed as reversal of allodynia at 30 mg/kg, po after 2 hrs; type: functional; how it was run: as §2
Rattus norvegicus [11] = organism: Rattus norvegicus; experiment: Plasma clearance in rat; type: ADME, organism-based; conditions: in vivo
Rattus norvegicus [12] = experiment: Antiallodynic activity in rat spinal nerve ligation model of neuropathic pain assessed as reversal of allodynia at 30 mg/kg, po after 4 hrs; type: functional; how it was run: as §2
Macaca mulatta = organism: Macaca mulatta; experiment: Metabolic stability in monkey liver microsomes after 60 mins; type: functional; conditions: Microsome
How it was run: (§3)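 Compound incubated for 60 min with liver microsomal preparations. Conversion to the carboxylic acid metabolite formed by carboxamide hydrolysis was followed.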

Rattus norvegicus [13] = experiment: Antiallodynic activity in rat spinal nerve ligation model of neuropathic pain assessed as reversal of mechanical allodynia at 3 mg/kg, po bid for 2 days measured after 2 hrs post final dose; type: functional
How it was run: (§4)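 Rat spinal nerve ligation (Chung) model; oral dosing at 3 mg/kg bid for 2 days. Reversal of mechanical allodynia read at 2 h and 4 h, expressed as percent reversal; significance given as p values.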

[14] = molecular target: T2, Nuclear receptor subfamily 1 group I member 2 (Homo sapiens, UniProt O75469); experiment: Induction of human PXR by induction assay
T2 sequence (O75469 whole entry): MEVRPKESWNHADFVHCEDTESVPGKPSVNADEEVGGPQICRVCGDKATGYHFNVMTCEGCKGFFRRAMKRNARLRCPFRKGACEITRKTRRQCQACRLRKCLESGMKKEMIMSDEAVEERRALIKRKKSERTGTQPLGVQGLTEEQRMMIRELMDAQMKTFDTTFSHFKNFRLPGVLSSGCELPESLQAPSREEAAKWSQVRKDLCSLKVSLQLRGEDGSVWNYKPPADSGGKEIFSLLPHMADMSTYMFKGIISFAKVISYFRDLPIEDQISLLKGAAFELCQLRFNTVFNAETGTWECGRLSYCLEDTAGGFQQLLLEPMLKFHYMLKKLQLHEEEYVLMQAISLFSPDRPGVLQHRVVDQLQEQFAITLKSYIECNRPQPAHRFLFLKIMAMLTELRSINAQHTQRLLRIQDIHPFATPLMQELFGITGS

Liver microsomes [15] = experiment: Metabolic stability in human liver microsomes after 60 mins; type: functional; conditions: Microsome; how it was run: as §3
[16] = Volume of distribution in rat; type: ADME, organism-based; conditions: in vivo
Cytochrome P450 2D6 = Cytochrome P450 2D6 (Homo sapiens, UniProt P10635); experiment: Inhibition of CYP2D6; type: ADME
Liver = experiment: Metabolic stability in dog liver microsomes after 60 mins; type: functional; conditions: Canis lupus familiaris, Microsome; how it was run: as §3
[17] = Oral bioavailability dog; type: ADME, organism-based, Canis lupus familiaris; conditions: in vivo
Mus musculus = experiment: Anticonvulsant activity in mouse assessed as protection against maximal electric shock-induced tonic seizures at 10 mg/kg, po after 4 hrs; type: functional
How it was run: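 Mouse maximal electroshock (MES) seizure model. Oral dose 10 mg/kg, given 4 h before the shock. Read-out is protection from tonic seizures, expressed as percent.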

Cytochrome P450 3A4 = Cytochrome P450 3A4 (Homo sapiens, UniProt P08684); experiment: Inhibition of CYP3A4; type: ADME
Cytochrome P450 2C9 = Cytochrome P450 2C9 (Homo sapiens, UniProt P11712); experiment: Inhibition of CYP2C9; type: ADME
Rattus norvegicus [18] = experiment: Antiallodynic activity in rat spinal nerve ligation model of neuropathic pain assessed as reversal of mechanical allodynia at 3 mg/kg, po bid for 2 days measured after 4 hrs post final dose; type: functional; how it was run: as §4
Liver microsomes [19] = experiment: Metabolic stability in rat liver microsomes after 60 mins; type: functional; conditions: Microsome; how it was run: as §3
[20] = Oral bioavailability in rat; type: ADME, organism-based; conditions: in vivo
Canis familiaris = organism: Canis familiaris; experiment: Plasma clearance in dog; type: ADME, organism-based, Canis lupus familiaris; conditions: in vivo
[21] = molecular target: T1, Sodium channel protein type 9 subunit alpha; experiment: Inhibition of human Nav 1.7 channel at 10 uM by voltage-ion-probe-reader; how it was run: as §1
Target sequence in this assay (Q15858 whole entry, looked up): as the sequence (Q15858 whole entry) above

Chain of hERG (KCNH2) (Q12809 whole entry): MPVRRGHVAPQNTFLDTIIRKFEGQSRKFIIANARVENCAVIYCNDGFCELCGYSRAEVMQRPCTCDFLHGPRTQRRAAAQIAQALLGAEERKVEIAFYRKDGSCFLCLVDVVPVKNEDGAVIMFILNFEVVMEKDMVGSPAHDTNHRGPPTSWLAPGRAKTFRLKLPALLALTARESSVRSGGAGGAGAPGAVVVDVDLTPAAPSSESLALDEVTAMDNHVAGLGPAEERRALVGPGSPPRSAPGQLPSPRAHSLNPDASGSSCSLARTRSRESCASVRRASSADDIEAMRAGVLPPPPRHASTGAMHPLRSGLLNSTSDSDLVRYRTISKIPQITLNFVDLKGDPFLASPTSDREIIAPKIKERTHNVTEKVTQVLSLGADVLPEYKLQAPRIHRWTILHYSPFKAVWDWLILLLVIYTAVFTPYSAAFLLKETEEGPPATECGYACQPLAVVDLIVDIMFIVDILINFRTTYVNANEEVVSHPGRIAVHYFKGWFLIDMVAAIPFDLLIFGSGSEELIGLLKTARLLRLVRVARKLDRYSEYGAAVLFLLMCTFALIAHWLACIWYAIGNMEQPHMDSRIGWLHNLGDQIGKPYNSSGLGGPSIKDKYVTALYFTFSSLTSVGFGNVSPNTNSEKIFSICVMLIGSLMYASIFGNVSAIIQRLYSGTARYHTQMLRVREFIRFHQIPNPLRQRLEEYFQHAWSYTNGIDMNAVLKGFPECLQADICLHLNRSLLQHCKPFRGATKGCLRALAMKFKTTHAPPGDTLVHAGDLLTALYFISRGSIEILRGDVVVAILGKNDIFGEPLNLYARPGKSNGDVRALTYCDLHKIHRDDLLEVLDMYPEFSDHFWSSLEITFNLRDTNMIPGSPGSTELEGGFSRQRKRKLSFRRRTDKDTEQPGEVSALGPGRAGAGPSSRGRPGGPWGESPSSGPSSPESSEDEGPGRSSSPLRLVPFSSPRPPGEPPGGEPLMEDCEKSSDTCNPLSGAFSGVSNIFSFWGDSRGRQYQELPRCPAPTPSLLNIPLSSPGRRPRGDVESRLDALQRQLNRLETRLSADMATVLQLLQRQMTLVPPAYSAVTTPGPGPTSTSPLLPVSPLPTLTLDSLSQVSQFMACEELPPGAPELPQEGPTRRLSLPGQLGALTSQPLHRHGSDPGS
Chain of Cytochrome P450 2D6 (P10635 whole entry): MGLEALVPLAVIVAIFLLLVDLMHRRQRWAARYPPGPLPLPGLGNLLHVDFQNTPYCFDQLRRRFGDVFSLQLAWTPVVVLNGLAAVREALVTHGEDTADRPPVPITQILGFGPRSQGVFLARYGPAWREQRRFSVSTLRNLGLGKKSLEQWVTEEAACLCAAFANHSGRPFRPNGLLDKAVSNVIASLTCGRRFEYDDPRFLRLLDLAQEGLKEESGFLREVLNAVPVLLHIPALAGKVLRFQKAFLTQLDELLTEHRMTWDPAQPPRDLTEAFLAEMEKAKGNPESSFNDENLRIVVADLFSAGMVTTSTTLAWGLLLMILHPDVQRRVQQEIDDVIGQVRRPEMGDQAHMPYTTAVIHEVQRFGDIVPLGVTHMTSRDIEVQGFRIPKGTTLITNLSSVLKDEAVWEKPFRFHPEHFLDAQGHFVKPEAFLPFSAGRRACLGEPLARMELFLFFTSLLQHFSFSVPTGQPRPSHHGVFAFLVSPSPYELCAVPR
Chain of Cytochrome P450 3A4 (P08684 whole entry): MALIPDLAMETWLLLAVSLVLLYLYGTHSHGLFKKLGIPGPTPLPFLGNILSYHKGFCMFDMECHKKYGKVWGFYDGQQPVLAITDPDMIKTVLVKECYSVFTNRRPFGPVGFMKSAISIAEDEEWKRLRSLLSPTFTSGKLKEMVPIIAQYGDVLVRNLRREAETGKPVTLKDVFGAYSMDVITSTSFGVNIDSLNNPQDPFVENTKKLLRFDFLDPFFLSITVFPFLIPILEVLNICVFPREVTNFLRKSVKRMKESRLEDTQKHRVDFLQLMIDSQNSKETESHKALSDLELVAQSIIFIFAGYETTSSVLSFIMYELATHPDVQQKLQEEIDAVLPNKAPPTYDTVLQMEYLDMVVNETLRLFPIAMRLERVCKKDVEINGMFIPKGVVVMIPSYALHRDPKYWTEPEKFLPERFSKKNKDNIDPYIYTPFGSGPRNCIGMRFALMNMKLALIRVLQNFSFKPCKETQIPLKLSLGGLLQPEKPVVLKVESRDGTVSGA
Chain of Cytochrome P450 2C9 (P11712 whole entry): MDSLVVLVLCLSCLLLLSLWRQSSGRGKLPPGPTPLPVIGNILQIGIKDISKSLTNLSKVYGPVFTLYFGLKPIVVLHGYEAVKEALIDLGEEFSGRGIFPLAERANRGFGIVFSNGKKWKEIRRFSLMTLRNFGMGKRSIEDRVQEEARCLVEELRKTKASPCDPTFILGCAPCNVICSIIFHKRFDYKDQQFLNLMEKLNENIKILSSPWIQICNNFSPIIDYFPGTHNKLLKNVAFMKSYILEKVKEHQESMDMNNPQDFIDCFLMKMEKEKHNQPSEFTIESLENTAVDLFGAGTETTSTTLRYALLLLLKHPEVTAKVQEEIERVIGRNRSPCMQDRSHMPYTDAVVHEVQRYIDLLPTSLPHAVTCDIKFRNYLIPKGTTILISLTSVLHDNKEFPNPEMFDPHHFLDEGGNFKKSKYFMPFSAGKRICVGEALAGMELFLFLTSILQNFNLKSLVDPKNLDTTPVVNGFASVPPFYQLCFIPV

SMILES: CC(C)(C)c1cc(C(N)=O)nn1-c1cccc(-c2ccccc2OC(F)(F)F)c1
IC50 [1]: 1370 nM

SMILES: NC(=O)n1ccc(-c2ccc(-c3ccccc3Cl)cc2)n1
CL/F [4]: 125 mL/min/kg | Ki [5]: 111 nM

SMILES: NC(=O)c1cc(N)n(-c2cccc(-c3ccccc3OC(F)(F)F)c2)n1
IC50 [1]: 111 nM | inhibition at 10 µM (hERG (KCNH2)): 44%

SMILES: Cc1cc(C(N)=O)nn1-c1cc(-c2ccccc2OC(F)(F)F)ccc1F
IC50 [1]: 222 nM | Activity (Rattus norvegicus [2]): 8% | Activity (Rattus norvegicus [3]): 17% | inhibition at 10 µM (hERG (KCNH2)): 62%

SMILES: NC(=O)n1ccc(-c2ccc(Oc3ccc(Cl)cc3F)cc2)n1
Ki [5]: 13 nM

SMILES: Cc1cc(C(N)=O)nn1-c1cccc(-c2ccccc2Oc2ccccc2)c1
IC50 [1]: 875 nM | inhibition at 10 µM (hERG (KCNH2)): 13%

SMILES: NC(=O)c1cc(-c2cccc(-c3ccccc3OC(F)(F)F)c2)n[nH]1
IC50 [1]: 508 nM | inhibition at 10 µM (hERG (KCNH2)): 94%

SMILES: Cc1cc(C(N)=O)nn1-c1ccc(F)c(-c2ccccc2OC(F)(F)F)c1
IC50 [1]: 162 nM | inhibition at 10 µM (hERG (KCNH2)): 66%

SMILES: NC(=O)c1nc(-c2cccc(-c3ccccc3OC(F)(F)F)c2)cs1
Ki [5]: 15 nM

SMILES: Cc1cc(C(N)=O)nn1-c1cccc(-c2ccccc2Cl)c1
IC50 [1]: 738 nM | inhibition at 10 µM (hERG (KCNH2)): 8%

SMILES: NC(=O)n1ccc(-c2cccc(-c3ccccc3Cl)c2)n1
CL/F [4]: 123 mL/min/kg | Ki [5]: 18 nM

SMILES: NC(=O)c1ccn(-c2cccc(-c3ccccc3OC(F)(F)F)c2)n1
IC50 [1]: 65 nM | inhibition at 10 µM (hERG (KCNH2)): 51%

Second part, led by results:

IC50 [1]: 243 nM
SMILES: Cc1cc(C(N)=O)nn1-c1cccc(-c2ccc(Cl)cc2C(F)(F)F)c1
Activity (Rattus norvegicus [2]): 0% | Activity (Rattus norvegicus [3]): 8% | inhibition at 10 µM (hERG (KCNH2)): 45%

IC50 [1]: 224 nM
SMILES: Cc1cc(C(N)=O)nn1-c1cccc(-c2ccccc2OC(F)(F)F)c1
Activity (Rattus norvegicus [2]): 11% | Activity (Rattus norvegicus [3]): 33% | inhibition at 10 µM (hERG (KCNH2)): 6%

IC50 [1]: 128 nM
SMILES: Cc1cc(C(N)=O)nn1-c1cccc(-c2ccccc2OCC(F)(F)C(F)(F)F)c1
Activity (Rattus norvegicus [2]): 9% | Activity (Rattus norvegicus [3]): 15% | inhibition at 10 µM (hERG (KCNH2)): 49%

IC50 [1]: 71 nM
SMILES: Cc1cc(C(N)=O)nn1-c1cccc(-c2c(F)cccc2C(F)(F)F)c1
Activity (Rattus norvegicus [2]): 2% | Activity (Rattus norvegicus [3]): 12% | inhibition at 10 µM (hERG (KCNH2)): 74%

IC50 [1]: 163 nM
SMILES: Cc1cc(C(N)=O)nn1-c1cccc(-c2ccccc2C(F)(F)F)c1
Activity (Rattus norvegicus [2]): 19% | Activity (Rattus norvegicus [3]): 14% | inhibition at 10 µM (hERG (KCNH2)): 68%

IC50 [1]: 41 nM
SMILES: Cc1cc(C(N)=O)nn1-c1cccc(-c2c(C(F)(F)F)cccc2C(F)(F)F)c1
Activity (Rattus norvegicus [2]): 6% | Activity (Rattus norvegicus [3]): 16% | inhibition at 10 µM (hERG (KCNH2)): 67%

IC50 [1]: 187 nM
SMILES: Cc1cc(C(N)=O)nn1-c1cccc(-c2ccccc2OCC(F)(F)F)c1
Activity (Rattus norvegicus [2]): 4% | Activity (Rattus norvegicus [3]): 18% | inhibition at 10 µM (hERG (KCNH2)): 43%

IC50 [1]: 781 nM
SMILES: Cc1cc(C(N)=O)nn1-c1cccc(-c2cccc(F)c2C(F)(F)F)c1
inhibition at 10 µM (hERG (KCNH2)): 73%

half-life [7]: 1.4 h | Vd [8]: 1.43 L/kg | IC50 [1]: 426 nM | half-life [9]: 2 h | clearance (Rattus norvegicus [11]): 11 mL/min/kg | IC50 [14]: > 25000 nM | Vd [16]: 3.1 L/kg | IC50 (Cytochrome P450 2D6): > 100000 nM | bioavailability [17]: 50% | IC50 (Cytochrome P450 3A4): > 100000 nM | IC50 (Cytochrome P450 2C9): 9000 nM | bioavailability [20]: 55% | clearance (Canis familiaris): 16 mL/min/kg
SMILES: Cc1cc(C(N)=O)nn1-c1cccc(-c2ccc(C(F)(F)F)cc2C(F)(F)F)c1
Activity (Rattus norvegicus [6]): Not Active | Activity (Rattus norvegicus [10]): 69% | Activity (Rattus norvegicus [12]): 55% | Stability (Macaca mulatta): Stable | Activity (Rattus norvegicus [13]): 80% | Activity (Rattus norvegicus [2]): 32% | Activity (Rattus norvegicus [3]): 35% | Stability (Liver microsomes [15]): Stable | Stability (Liver): Stable | Activity (Mus musculus): 90% | Activity (Rattus norvegicus [18]): 87% | Stability (Liver microsomes [19]): Unstable | inhibition at 10 µM (hERG (KCNH2)): 53%

IC50 [1]: 272 nM | IC50 (Cytochrome P450 2D6): 33000 nM | IC50 (Cytochrome P450 3A4): 51000 nM | IC50 (Cytochrome P450 2C9): 2600 nM
SMILES: Cc1cc(C(N)=O)nn1-c1cccc(-c2cc(C(F)(F)F)ccc2C(F)(F)F)c1
Activity (Rattus norvegicus [2]): 35% | Activity (Rattus norvegicus [3]): 39% | inhibition at 10 µM (hERG (KCNH2)): 51%

inhibition [21]: 17%
SMILES: Cc1cc(C(N)=O)nn1-c1cccc(-c2cc(C(F)(F)F)cc(C(F)(F)F)c2)c1

IC50 [1]: 412 nM
SMILES: Cc1cc(C(N)=O)nn1-c1cccc(-c2cc(F)ccc2C(F)(F)F)c1
inhibition at 10 µM (hERG (KCNH2)): 41%

IC50 [1]: 373 nM
SMILES: Cc1cc(C(N)=O)nn1-c1ccc(OC(F)(F)F)c(-c2ccccc2OC(F)(F)F)c1
inhibition at 10 µM (hERG (KCNH2)): 77%

Source: ChEMBL document CHEMBL1221355, “Substituted biaryl pyrazoles as sodium channel blockers” (Bioorg Med Chem Lett, 2010)
